Measurements reported in ChEMBL document CHEMBL2429834, “Potent histone deacetylase inhibitors derived from 4-(aminomethyl)-N-hydroxybenzamide with high selectivity for the HDAC6 isoform” (J Med Chem, 2013).
pIC50: −log10 of the molar value. ≈ marks a conversion by molar mass, not a printed value.

What was measured:
Homo sapiens = species on record: Homo sapiens; assay: Selectivity ratio of IC50 for full length C-terminal His6x-tagged recombinant human HDAC8 to IC50 for N-terminal GST-tagged recombinant HDAC6 (unknown origin)
[1] = target: T1, Protein deacetylase HDAC6 (Homo sapiens, UniProt Q9UBN7); assay: Inhibition of N-terminal GST-tagged recombinant HDAC6 (unknown origin) assessed as deacetylation of Ac-Arg-Gly-Lys (Ac) after 1 hr by fluorescence plate reader analysis in presence of trypsin
T1 sequence (Q9UBN7 whole entry): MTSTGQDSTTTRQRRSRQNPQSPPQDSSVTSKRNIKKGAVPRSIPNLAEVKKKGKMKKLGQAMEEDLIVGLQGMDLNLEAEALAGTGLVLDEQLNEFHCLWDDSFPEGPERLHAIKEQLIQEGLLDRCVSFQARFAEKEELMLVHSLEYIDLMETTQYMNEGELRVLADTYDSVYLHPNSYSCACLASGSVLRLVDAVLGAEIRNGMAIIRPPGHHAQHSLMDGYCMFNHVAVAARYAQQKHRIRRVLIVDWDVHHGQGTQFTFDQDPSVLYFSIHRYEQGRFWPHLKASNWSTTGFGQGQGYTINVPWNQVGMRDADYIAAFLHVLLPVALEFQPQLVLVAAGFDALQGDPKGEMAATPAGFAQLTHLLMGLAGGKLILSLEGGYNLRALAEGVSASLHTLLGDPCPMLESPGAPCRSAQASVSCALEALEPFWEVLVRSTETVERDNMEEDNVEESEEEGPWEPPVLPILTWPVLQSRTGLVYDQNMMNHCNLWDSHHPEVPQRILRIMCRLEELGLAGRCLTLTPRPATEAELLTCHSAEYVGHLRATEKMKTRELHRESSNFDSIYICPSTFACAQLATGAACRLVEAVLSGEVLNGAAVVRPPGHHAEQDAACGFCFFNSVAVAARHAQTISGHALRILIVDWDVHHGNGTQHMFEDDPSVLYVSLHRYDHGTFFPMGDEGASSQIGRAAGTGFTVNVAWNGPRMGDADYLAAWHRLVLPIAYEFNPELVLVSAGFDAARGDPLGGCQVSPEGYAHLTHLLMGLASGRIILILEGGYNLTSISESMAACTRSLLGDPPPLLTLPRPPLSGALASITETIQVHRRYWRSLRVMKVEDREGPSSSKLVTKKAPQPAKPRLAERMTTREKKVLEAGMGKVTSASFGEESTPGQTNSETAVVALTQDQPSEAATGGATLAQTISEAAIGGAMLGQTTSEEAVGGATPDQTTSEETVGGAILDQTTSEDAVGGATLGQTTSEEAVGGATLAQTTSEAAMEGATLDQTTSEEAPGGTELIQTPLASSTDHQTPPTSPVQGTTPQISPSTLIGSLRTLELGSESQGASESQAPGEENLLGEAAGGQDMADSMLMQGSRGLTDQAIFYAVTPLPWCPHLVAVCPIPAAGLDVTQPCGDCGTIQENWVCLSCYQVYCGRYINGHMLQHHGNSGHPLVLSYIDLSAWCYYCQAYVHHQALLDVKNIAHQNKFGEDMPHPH

[2] = target: T2, Protein deacetylase HDAC6 (Homo sapiens) (UniProt Q9UBN7); assay: Inhibition of HDAC6 in human HeLa cells using acetyl tubulin as substrate assessed as Ac-Lys accumulation in nuclear histones at 20 uM after 24 hrs by immunofluorescence assay relative to control
T2 sequence (whole entry): T1 sequence (Q9UBN7 whole entry)

[3] = Selectivity ratio of IC50 for HDAC1/2 in human HeLa cell nuclear extract to IC50 for N-terminal GST-tagged recombinant HDAC6 (unknown origin); format: cell-based
Summary of the method: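 HDAC6 leg: 1 nM GST-HDAC6 with 8 μM Ac-Arg-Gly-Lys(Ac)-AMC. Nuclear-extract leg: 30 μg/mL HeLa nuclear extract (mainly HDAC1/2) with 20 μM of the same substrate in 50 mM Tris-Cl, 137 mM NaCl, 2.7 mM KCl, 1 mM MgCl2, pH 8.0.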

[4] = target: T1, Protein deacetylase HDAC6; assay: Inhibition of HDAC6 in human HeLa cells using acetyl tubulin as substrate assessed as Ac-tubulin accumulation in cytosol after 6 hrs by immunofluorescence assay
[5] = Kinetic solubility of the compound in potassium phosphate buffer at pH 6.8 by turbidometric analysis; format: physicochemical; settings: read-out: Kinetic_solubility

Row | SMILES | Ratio IC50 (Homo sapiens) | pIC50 [1] | inhibition [2] [%] | pIC50 [4] | solubility kinetic [5] [µM] | Ratio IC50 [3]
1 | CC(C)(C)C(=O)N1CCc2ccc(C(=O)NO)cc2CC1 | 40 | 6.92 | < 20 | 6.24 | > 200 | 340
2 | O=C(NO)c1ccc2c(c1)CCN(S(=O)(=O)c1ccc(C(F)(F)F)cc1)C2 | – | 7.22 | < 20 | 5.89 | 25 (≈ 10 µg/mL) | 610
3 | O=C(NO)c1ccc2c(c1)CCN(C(=O)C1CCCCCC1)CC2 | 40 | 6.92 | < 20 | 5.70 | > 200 | 340
4 | O=C(NO)c1ccc2c(c1)CCCN(C(=O)C1CCCCCC1)C2 | 40 | 6.47 | < 20 | 5.54 | > 200 | > 200
5 | O=C(NO)c1ccc2c(c1)CCCN(C(=O)c1ccc(-c3ccccc3)cc1)C2 | 40 | 6.92 | < 20 | 5.51 | > 200 | 60
6 | CC(C)(C)C(=O)NCc1ccc(C(=O)NO)cc1 | 40 | 7.10 | – | – | > 200 | 200
7 | Cn1cccc1C(=O)NCc1cnc(C(=O)NO)s1 | – | 4.92 | – | – | > 200 | 8
8 | Cn1cccc1C(=O)N1CCc2ccc(C(=O)NO)cc2CC1 | 40 | 6.89 | < 20 | 5.82 | > 200 | 480
9 | O=C(NO)c1ccc(CNC(=O)C2CCCCC2)cc1 | 40 | 7.12 | – | – | > 200 | 84
10 | CC(C)(C)C(=O)N1CCCc2cc(C(=O)NO)ccc2C1 | 40 | 6.31 | < 20 | 5.43 | > 200 | > 200

Further lines, with some results ahead:

Row | Ratio IC50 (Homo sapiens) | pIC50 [1] | inhibition [2] [%] | pIC50 [4] | solubility kinetic [5] [µM] | SMILES | Ratio IC50 [3]
11 | 40 | 7.46 | < 20 | 6.80 | > 200 | CC(C)(C)C(=O)N1CCc2cc(C(=O)NO)sc2C1 | 71
12 | – | 7.55 | < 20 | 8.30 | > 200 | Cn1cccc1C(=O)N1CCc2cc(C(=O)NO)sc2C1 | 14
13 | – | 7.62 | < 20 | 7.74 | > 200 | Cn1cccc1C(=O)N1CCc2sc(C(=O)NO)cc2C1 | 30
14 | 40 | 7.23 | < 20 | 5.59 | > 200 | O=C(NO)c1ccc2c(c1)CCN(C(=O)c1ccc(-c3ccccc3)cc1)CC2 | 340
15 | 40 | 7.28 | – | – | > 200 | Cn1cccc1C(=O)NCc1ncc(C(=O)NO)s1 | 123
16 | 40 | 7.33 | < 20 | 6.75 | > 200 | CC(C)(C)C(=O)N1CCc2sc(C(=O)NO)cc2C1 | 64
17 | – | 7.70 | < 20 | 7.30 | > 200 | O=C(NO)c1cc2c(s1)CN(C(=O)C1CCCCC1)CC2 | 50
18 | 40 | 7.44 | < 20 | 6.79 | > 200 | O=C(NO)c1cc2c(s1)CCN(C(=O)C1CCCCC1)C2 | 47
19 | – | 7.27 | < 20 | 6.47 | > 200 | O=C(NO)c1ccc2c(c1)CCN(C(=O)C1CCCCCC1)C2 | 650
20 | 40 | 7.72 | – | – | > 200 | Cn1cccc1C(=O)NCc1ccc(C(=O)NO)s1 | 202
21 | – | 7.30 | < 20 | 6.27 | > 200 | O=C(NO)c1ccc2c(c1)CCN(C(=O)C1CCCCC1)C2 | 730
